Screening data deposited in PubChem BioAssay by several laboratories.
Calb biofilm kill – clotrimazole potentiators killing Candida biofilms, primary screen, with clotrimazole, Alamar Blue; AID 834, 2007; 0.14% of 85,000 active; C. albicans biofilm + clotrimazole; inhibition, % at 6 µM;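 active means inhibition above 20%; inactive means inhibition below 20%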;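 further: preformed 24 hr biofilms exposed to compound for 48 hr; 0% = biofilm without compound and 100% = blank killed by clotrimazole plus chlorhexidine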
FAK inh – FAK kinase inhibitors, primary screen, biochemical | inhibition, %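 (tested at 7 µM)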 | biochemical FAK kinase activity assay | AID 727, 2007 | 0.84% of 97,000 active; in the data active means inhibition above about 19%;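 further: 0% = DMSO and 100% = reference compound high control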
Target sequence (Q05397 whole entry, looked up): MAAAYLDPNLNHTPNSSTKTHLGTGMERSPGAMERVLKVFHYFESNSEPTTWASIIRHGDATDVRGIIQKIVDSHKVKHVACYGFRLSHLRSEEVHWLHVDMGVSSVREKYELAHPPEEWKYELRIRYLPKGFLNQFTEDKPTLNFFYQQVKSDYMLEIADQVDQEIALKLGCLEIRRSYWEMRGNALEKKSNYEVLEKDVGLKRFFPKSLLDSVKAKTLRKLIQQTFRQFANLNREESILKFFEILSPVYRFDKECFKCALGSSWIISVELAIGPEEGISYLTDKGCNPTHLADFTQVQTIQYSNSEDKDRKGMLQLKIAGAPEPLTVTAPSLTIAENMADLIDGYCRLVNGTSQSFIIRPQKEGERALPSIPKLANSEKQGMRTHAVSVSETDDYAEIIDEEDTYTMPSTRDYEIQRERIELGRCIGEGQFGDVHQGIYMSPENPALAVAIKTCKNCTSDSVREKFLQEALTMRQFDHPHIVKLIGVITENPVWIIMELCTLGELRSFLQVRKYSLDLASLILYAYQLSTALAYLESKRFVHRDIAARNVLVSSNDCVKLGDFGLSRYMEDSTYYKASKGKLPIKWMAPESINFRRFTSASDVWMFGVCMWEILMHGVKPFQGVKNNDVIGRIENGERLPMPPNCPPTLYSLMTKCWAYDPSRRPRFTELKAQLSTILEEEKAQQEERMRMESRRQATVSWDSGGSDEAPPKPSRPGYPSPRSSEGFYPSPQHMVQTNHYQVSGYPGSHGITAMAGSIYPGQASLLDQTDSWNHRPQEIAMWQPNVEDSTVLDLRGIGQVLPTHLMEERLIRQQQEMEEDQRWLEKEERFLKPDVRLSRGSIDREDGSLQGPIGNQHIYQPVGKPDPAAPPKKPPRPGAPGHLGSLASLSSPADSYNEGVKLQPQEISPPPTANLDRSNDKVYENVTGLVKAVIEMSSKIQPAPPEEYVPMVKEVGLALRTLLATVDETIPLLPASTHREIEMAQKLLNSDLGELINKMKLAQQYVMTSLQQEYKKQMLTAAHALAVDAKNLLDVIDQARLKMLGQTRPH
PTK2B oligo ant – antagonists of Pyk2 self-association, primary screen, Q293 cells, FERM NanoBiT luminescence, HTS | 0.83% of 99,000 active | Protein-tyrosine kinase 2-beta (Homo sapiens), Q14289 | z-score (the deposit names both 25 µM and 10 µM) | hits give low values;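 active means Z-score of -3 or lower, scaled per plate to the spread of control and sample wells; inactive means z-score above -3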;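 further: negative z-score means lost luminescence so less FERM oligomerization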
Ecoli tolC – growth inhibitors of E. coli tolC mutant, primary screen, strain BW25113 ΔtolC::kan, 384-well. OD615. growth inhibition, % at 10 µM (by protocol). 2.2% of 65,000 active;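 active means growth inhibition at or above a cutoff equal to the mean over every tested compound plus 3 SD, cut at about 60% in these data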;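 further: growth measured after 20 h incubation at 37 °C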
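System: E. coli ΔtolC::kan strain BW25113; Buffer or medium: LB broth supplemented with 50 µg/mL kanamycin; Compound: 10 µM final, single dose; Incubation: bacterial growth with compound for 20 h at 37 °C; Signal: A615 absorbance measurement; Evaluation: growth inhibition in percent.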
PostGolgi yeast – phenotypic screen on post-Golgi transport, primary screen; post-Golgi transport phenotypic cell assay; inhibition, % at 10 µM; 0.9% of 98,000 active; AID 739, 2007;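 further: yeast cells grown in 1536-well plates; yeast grown about 18 h at 30C before absorbance read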
PostGolgi ctrl – growth inhibition of yeast control strain, primary screen, counter-screen for post-Golgi transport modulator project; efflux-deficient yeast background strain, growth absorbance A615, 16 h; inhibition, % at 10 µM; 5% of 98,000 active; AID 738, 2007
* marks the source's active call; other numbers are inactive results; nt = no result given. Most compounds without a hit are left out; they make up all but 6.9% or so of the library. Unless noted, no stated cut-off is given here; in the data, active means inhibition above about 30%; inactive means the rest.

SMILES | Calb biofilm kill | FAK inh | PTK2B oligo ant | Ecoli tolC | PostGolgi yeast | PostGolgi ctrl
COc1ccc(C(=O)NCC(=O)N2CCC(C)CC2)cc1OC | -0.4 | -0.7 | 0.36 | nt | -7.3 | 16.5
Cc1ccc(S(=O)(=O)/C(C#N)=C/c2c(N3CCOCC3)nc3ccccn3c2=O)cc1 | 7.1 | -9.7 | -1.17 | nt | 0.3 | -2.5
Cc1ccccc1NC(=O)NCC1CCCO1 (stereo unspecified) | 10.0 | 1.5 | 1.33 | nt | 6.4 | -1.9
O=C(/C=C/c1ccc(Cl)cc1)N1CCN(c2ccc(Cl)cc2[N+](=O)[O-])CC1 | nt | 1.0 | 0.09 | nt | -14.1 | 92.5*
COC(=O)c1nn(-c2ccc3c(c2)CCN3C(C)=O)cc1O | 6.5 | 0.2 | 0.38 | nt | -2.6 | 7.3
CC1=NOC(=O)/C1=C\c1ccc(-c2ccc(Cl)cc2Cl)o1 | nt | 15.4 | -0.87 | nt | 59.5* | 35.1*
O=C(Nc1nc2c(s1)CCc1ccccc1-2)c1ccco1 | 1.4 | 0.5 | -1.02 | 47.2 | -9.3 | 20.1
Cc1ccc(OCc2nnc(SCC(=O)c3cccs3)n2-c2ccccc2)cc1C | 2.6 | -1.2 | -1.22 | nt | 0.8 | 18.6
Cc1ccc2cc(C#N)c(N3CCCC3)nc2c1C | 5.6 | 0.1 | -0.11 | 3.7 | -0.6 | 47.4*
O=c1c2ccccc2nc(-c2ccccc2)n1Cc1ccco1 | 0.2 | -0.5 | -1.56 | 28.5 | -1.4 | 5.3
CCCCC(=O)c1c(O)c2ccccc2oc1=O | nt | -0.3 | 0.55 | 99.0* | 0.7 | 2.6
CC1(C)CC(=O)C=C(NCCN2CCN(C(=O)Nc3ccc(Cl)c(Cl)c3)CC2)C1 | 4.9 | -3.1 | -0.59 | 60.8* | -3.0 | 4.3
O=C(CSc1ccc2ccccc2n1)c1ccc2c(c1)OCO2 | 7.3 | 2.1 | -0.45 | nt | 9.1 | 31.6*
CNC(=O)CSc1nnnn1-c1cc(C)ccc1C | 4.9 | 0.1 | -0.5 | nt | nt | nt
CCC(c1nnnn1C1CCCCC1)N(Cc1ccco1)Cc1cc2ccc(OC)cc2[nH]c1=O (stereo unspecified) | 3.2 | 4.4 | 0.67 | 67.9* | 5.0 | 22.8
CCOC(=O)Cn1cc(C(=O)OC)c2ccccc21 | 7.2 | 0.9 | -0.26 | 0.0 | -6.0 | 7.0
COc1ccc(OC)c(C(c2nnnn2Cc2ccccc2)N2CCN(C)CC2)c1 (stereo unspecified) | 3.3 | -1.4 | 0.12 | -14.7 | 6.0 | 36.5*
O=c1n(Cc2ccccc2)c2cc(Cl)cnc2n1Cc1ccccc1 | 7.2 | -2.4 | -1.83 | 88.8* | -1.2 | 14.3
CCCCn1c2nc3ccccc3nc2c2c(=O)n(C(C)CC)cnc21 (stereo unspecified) | 0.1 | 1.4 | -3.08* | 5.3 | 37.0* | 23.2
O=C(CN1CCOCC1)Nc1nc(-c2ccc3c(c2)CCN3S(=O)(=O)c2ccccc2)cs1 | -3.9 | 4.8 | -3.04* | 8.2 | 4.9 | 10.6
COC(=O)c1ccc(COC(=O)c2ccc(N(C)C)cc2)cc1 | 2.7 | 2.5 | -2.42 | 1.2 | -3.6 | 3.8
CCOC(=O)C1(C)NC(c2cc(OC)c(OC)c(OC)c2)C2C(=O)N(CC)C(=O)C21 (stereo unspecified) | 11.9 | -5.8 | 0.33 | -10.9 | -7.1 | 7.8
CCC(C)N1C(=O)c2ccccc2C1C(=O)NC1CCCCCC1 (stereo unspecified) | 7.3 | 0.9 | 0.6 | 1.3 | -7.0 | 31.1*
CCc1nnc(NC(=O)c2ccncc2)s1 | -4.4 | nt | -0.08 | -13.3 | -1.3 | 25.0
c1csc(-c2noc(COc3ccc4c(c3)CCCC4)n2)c1 | 3.3 | -7.4 | 1.01 | 61.4* | -6.7 | 9.3
SMILES | Calb biofilm kill | FAK inh | PTK2B oligo ant | Ecoli tolC | PostGolgi yeast | PostGolgi ctrl
Cc1c(N=Cc2c(O)n(C3CCCCC3)c(=O)[nH]c2=O)c(=O)n(-c2ccccc2)n1C | 3.7 | -0.1 | 0.29 | 8.9 | 1.7 | -2.9
Cc1cccc(OCCn2c(CCCO)nc3ccccc32)c1 | nt | 1.4 | 0.19 | 4.3 | 4.7 | 30.3*
CCc1nnc2c3cnn(-c4ccccc4)c3ncn12 | 6.4 | 1.1 | -0.6 | nt | -1.8 | 3.0
CC(C)Cn1c(N)c(C(=O)COC(=O)C2CCCCC2)c(=O)n(C)c1=O | 2.5 | nt | 0.91 | 40.7 | 8.0 | 0.4
CCCCCOC(=O)c1ccc(NC(=O)c2ccco2)cc1 | 3.8 | -2.2 | -0.09 | 98.6* | -9.6 | 9.4
S=C(c1ccc(-c2ccc(Cl)c(Cl)c2)o1)N1CCOCC1 | 10.1 | nt | -0.11 | 64.6* | -6.7 | 17.4
COC(=O)c1cccc(C(=O)Nc2ccc(F)cc2)n1 | -2.4 | 7.7 | -0.47 | nt | -14.1 | 31.6*
Cc1cc(Br)ccc1NC(=O)CN1C(=O)C2C3CC(c4ccccc4)C(C3)C2C1=O (stereo unspecified) | nt | -2.7 | -1.38 | nt | 2.2 | 53.3*
Oc1c(C=NCc2ccc(F)cc2)[nH]c2ccc(Br)c(Cl)c12 | -2.2 | 0.6 | nt | nt | -2.2 | 10.1
Cc1cc(C)c2nc(N3CCCC(C(=O)N4CCN(c5ncccn5)CC4)C3)sc2c1 (stereo unspecified) | 3.9 | 0.1 | -0.2 | nt | -1.6 | 66.6*
CC(C)(Cl)C1Cc2cc3ccc(=O)oc3cc2O1 (stereo unspecified) | nt | 3.0 | 0.05 | nt | -9.4 | 7.2
CCSc1nc2ccccc2n1CCC(=O)O | 5.1 | 1.1 | 0.34 | -17.8 | 8.4 | 21.1
O=C(Cc1ccccc1)N/N=C/c1ccccc1OCc1ccc(Cl)cc1 | nt | 1.2 | -0.96 | nt | -9.3 | 24.2
O=S(=O)(Nc1ccc(N2CCOCC2)cc1)c1ccc2ccccc2c1 | 0.2 | 7.3 | nt | nt | 4.1 | 47.9*
COc1ccccc1N1CCN(C(c2ccc(F)cc2)c2nnnn2C(C)C)CC1 (stereo unspecified) | 4.7 | nt | -0.93 | 6.1 | -1.9 | 7.1
Cc1cccc2sc(NC(=O)CSc3nc4ccccc4o3)nc12 | 51.5* | -2.0 | 0.27 | nt | 5.0 | 9.1
CC(=O)N1CCC(N(C(=O)Nc2ccc(F)cc2)C2CCCC2)CC1 | -1.5 | -2.5 | nt | nt | -0.2 | 6.8
COc1cc2c(C(=O)O)c(C)n(CC(C)C)c2c2ccccc12 | 6.8 | 8.0 | -0.22 | nt | 18.7 | 33.3*
Cc1ccccc1CS(=O)(=O)c1nnc([C@H](CC(C)C)NC(=O)OC(C)(C)C)o1 | 1.4 | -1.1 | -1.1 | -1.4 | 41.1* | 44.7*
CC(C)c1ccc(OCc2nc(-c3ccccn3)no2)c(Br)c1 | 3.8 | 3.8 | -1.23 | 96.2* | 2.1 | 38.3*
Cc1cc(-c2ccccc2)n(-c2ccc(C(=O)NC(C)C)cc2)n1 | nt | -9.5 | 0.52 | nt | -6.6 | 12.5
CN(Cc1ccccc1)C(=O)Cn1c(=O)oc2cc(S(=O)(=O)N3CCCC3)ccc21 | 11.5 | 2.8 | nt | nt | 0.6 | 35.0*
CC(C)c1ccc(NC(=O)COC(=O)c2c[nH]c(=O)[nH]c2=O)cc1 | nt | nt | -0.1 | nt | nt | nt
O=C(NNC(=O)c1cccs1)Nc1cccc(Cl)c1 | nt | 2.4 | -0.26 | nt | -2.1 | 3.3
CCc1nc(SCC(=O)NCc2ccco2)c2c3c(sc2n1)CCCC3 | 4.2 | -11.2 | -1.47 | 2.5 | -6.4 | 11.2
COCC(=O)Nc1nc2ccc(C)cc2s1 | 5.9 | -0.5 | -0.03 | -7.5 | -2.1 | 7.0
COc1cc(C2=NOC(C(=O)Nc3ccc(C)cc3)C2)cc(OC)c1OC (stereo unspecified) | 3.4 | -2.0 | -0.48 | -3.5 | 15.4 | 31.2*
